Compounds with a hit are over-represented: about 1.9% of the library has one in this group of screens.
SENP1 inh – SENP1 (human) catalytic domain inhibition; inhibition, % at 10 µM; recombinant SENP1 catalytic domain, CyPet-SUMO1-YPet FRET cleavage; Q9P0U3; 0.21% of 360,000 active;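 active = inhibition at least 30% at 10 µM, raw YFP signal under a set limit, fluorescence ratio 0.5 to 1.5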
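Test system: hSENP1 catalytic domain, recombinant; Amount: 20 pM final SENP1 enzyme; Medium: Tris pH 8 buffer plus EDTA, NaCl, BME, BSA, NP40, catalase; Schedule: 50 min enzyme reaction, room temperature, light-protected; Technique: FRET fluorescence in CFP and YFP emission channels; Controls: no-enzyme wells low, DMSO-plus-enzyme wells high control.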
ADAM17 inh – ADAM17 inhibition, QFRET primary screen | recombinant ADAM17, EDANS/DABCYL FRET peptide cleavage | inhibition, % at 6.95 µM | 0.83% of 370,000 active | AID 720648;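 active = inhibition above the mean of compounds lying between control limits plus 3 SD, set per campaign, cut at about 8.5% in these data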
FAS-TE inh – FAS thioesterase (human) inhibition; 0.67% of 360,000 active; inhibition, % at 15 µM; recombinant FAS-TE, OMFH fluorogenic substrate, fluorescence endpoint; AID 602261; P49327;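 active = compounds whose normalised, plate-corrected inhibition of enzyme fluorescence in the single-dose primary screen is 50% or more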
ADAM10 inh – inhibits human ADAM10. O14672. recombinant ADAM10, EDANS/DABCYL FRET peptide cleavage, 3 h. inhibition, % at 7 µM. 0.62% of 370,000 active. AID 720582;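 active = inhibition above a per-campaign cutoff equal to the mean of compounds falling between control-based bounds plus 3 SD, cut at about 20% in these data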
FAS-TE inh conf – FAS thioesterase (human) inhibition, confirmation; shares compounds with FAS-TE inh; recombinant FAS-TE, OMFH fluorogenic substrate, fluorescence; inhibition, % at 15 µM; 45% of 2,300 active; AID 624325;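 active = compounds inhibiting the enzyme by at least 50% at 15 µM in any one of the replicates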
Hits are given with their value; n = inactive; x = no result shown.

SMILES | SENP1 inh | ADAM17 inh | FAS-TE inh | ADAM10 inh | FAS-TE inh conf
C=CCn1c(SCC(=O)C(C)(C)C)nnc1-c1ccc(Cl)cc1 | x | n | x | n | x
O=C1c2ccc(Cl)cc2S(=O)(=O)c2cccc(C(=O)N3CCC(Cc4ccccc4)CC3)c21 | n | n | 84 | n | n
CC(C)(C)c1ccc(C(=O)NCCC(=O)Nc2cc(Cl)ccc2N2CCOCC2)cc1 | n | n | 67 | n | 67
Cc1ccc(O)c(NC(=O)c2cc([N+](=O)[O-])ccc2Cl)c1 | n | n | 53.8 | n | 59.9
CCOC(=O)[C@]12CCCCC/C=C\1N(CCc1ccc(Cl)cc1)C(=O)[C@H]2CC(=O)NCc1cccc(C(F)(F)F)c1 | x | n | x | n | x
CCn1c2ccccc2c2cc(C=NNC(=O)c3cc(-c4ccc(OC)cc4)n[nH]3)ccc21 | x | n | x | n | x
CCN(C[C@H]1N[C@@](Cc2ccccc2)(C(=O)OC)[C@H]2C(=O)N(Cc3ccccc3)C(=O)[C@@H]12)C(=O)Nc1ccc(C(F)(F)F)cc1 | n | n | 62 | n | n
CC(C)CC(=O)NC(NC(=O)CC(C)C)c1cccc([N+](=O)[O-])c1 | n | n | n | n | x
Nc1cc2c3c(cccc3c1)C(=O)N(CCN1CCCC1)C2=O | n | n | n | n | x
Cc1ccc(C(=O)NCC(=O)OCc2nnc(-c3ccc([N+](=O)[O-])cc3)o2)s1 | n | n | 53 | n | 65
COc1ccc(-c2ccc3c(c2)S(=O)(=O)c2cccc(C(=O)NC[C@@H]4CCCO4)c2C3=O)cc1OC | n | n | n | n | x
O=S(=O)(CC1NCc2ccccc21)NCCc1ccccc1 (configuration not stated) | x | n | x | n | x
O=C(Cc1cccc(C(F)(F)F)c1)OCN1C(=O)c2ccccc2C1=O | n | n | 50.7 | n | 46.0
O=S(=O)(c1ccc(N2CCC(c3ccc(Cl)cc3)=N2)cc1)N(CCO)CCO | n | n | 88.9 | n | 92.7
CCc1ccc(CCNC(=O)OCCCN2CCC3(CCC(C)CC3)C2=O)cc1 (configuration not stated) | x | n | x | n | x
Cc1ccc(S(=O)(=O)Nc2ccc3c(c2)CC(=O)N([C@H](C)CO)C[C@@H](C)[C@H](CN(C)Cc2ccc(-c4ccccc4)cc2)O3)cc1 | n | x | 73 | x | n
COc1cccc2cc(C(=O)NCCC3=CCCCC3)c(=O)oc12 | n | n | 58.9 | n | n
CN(C(=O)C1CCN(c2cncnc2)CC1)C1CCCCC1 | x | n | x | n | x
CC(=O)O[C@H]1C(=O)[C@@]2(C)C([C@H](OC(=O)c3ccccc3)[C@]3(O)C[C@H](OC(=O)[C@H](O)[C@@H](NC(=O)c4ccccc4)c4ccccc4)C(C)=C1C3(C)C)[C@]1(OC(C)=O)CO[C@@H]1C[C@H]2O (some centres not stated) | n | n | 52 | n | n
COC(=O)C1=C(C)NC(=O)NC1c1ccc(OC)c(OC)c1 (configuration not stated) | n | n | n | n | x
CC(C)c1ccc(NC(=O)c2csnn2)cc1 | n | n | n | n | x
Cc1ccc(C)c(NC(=O)COC(=O)CC2CC3CCC2C3)c1 (configuration not stated) | n | n | n | n | x
CCN1C(=O)[C@H]2[C@@H](c3ccc(-c4ccc(F)cc4)c(OC)c3)N3CCCC[C@@]3(C(=O)OC)[C@H]2C1=O | n | 8.6 | n | n | x
Cc1cccc(C(=O)NCCC(=O)Nc2ccc(C)c(F)c2)c1 | n | n | n | n | x
COc1ccccc1/C=C1\SC(=S)N(CCC(=O)NNC(=O)c2ccccc2OC)C1=O | n | n | n | n | x
SMILES | SENP1 inh | ADAM17 inh | FAS-TE inh | ADAM10 inh | FAS-TE inh conf
Cc1ccc2c(c1)c1ccc3c(c1n2C)C(=O)C=CC3=O | n | n | 54 | n | n
CCN1CCC(NCCc2ccc(F)cc2)CC1 | n | n | n | n | x
C=CCn1c(SCc2ccc(Br)cc2F)nc2cc(C(=O)O)ccc2c1=O | n | n | 62 | n | 65
COc1cccc(Cn2cc(COC(=O)NCC(C)C)nn2)c1 | x | n | x | n | x
COc1ccccc1C(=O)Nc1nc(-c2ccc(S(=O)(=O)N3CCOCC3)cc2)cs1 | n | n | 52 | n | 23
Cc1ccc(C(=O)NCCSCc2ccc(Cl)cc2Cl)cc1[N+](=O)[O-] | n | n | 51 | n | n
O=C(CN1C(=O)C2CCCCN2C(=O)c2ccccc21)N1CCCC1 (configuration not stated) | x | n | x | n | x
CC(C)c1ccc(NC(=O)c2snc3ccc(Cl)cc23)cc1 | n | n | 58 | n | n
CCN(CC)S(=O)(=O)c1cc([N+](=O)[O-])ccc1NNC(=O)Nc1ccc(F)cc1 | n | n | n | n | x
CCOC(=O)c1c2c3c(cccc3[nH]c1=O)C(=O)c1ccccc1-2 | n | n | n | n | x
O=S(=O)(c1ccc(Cl)cc1)N1CCN=C1SCc1cccc(Cl)c1 | n | n | 51 | n | n
COc1ccc(NC(=O)COC(=O)c2cc([N+](=O)[O-])ccc2N2CCOCC2)cc1 | n | n | 80 | n | 60
COc1ccc(-c2ccc3c(c2)S(=O)(=O)c2cccc(C(=O)N4CCN(c5c(Cl)cncc5Cl)CC4)c2C3=O)cc1OC | 51 | n | 68 | n | n
O=C(Nc1cc(S(=O)(=O)N2CCOCC2)ccc1N1CCCC1)c1ccc2c(c1)S(=O)(=O)c1ccccc1C2=O | n | n | 79 | n | n
O=C(C(=O)N1CCC(CNC(=O)C2COc3ccccc3O2)CC1)c1cccs1 (configuration not stated) | x | n | x | n | x
COc1ccc(S(=O)(=O)Nc2ccc(-c3ccc(N4CCCC4)nn3)cc2)cc1C | n | n | n | n | x
CCCCCCCCN1C(=O)[C@@H](CC(=O)NCc2ccc(C)o2)C[C@@]2(C(=O)OC)C1=C[C@H](COCc1ccccc1)O[C@@H]2C | x | n | x | n | x
S=c1[nH]nc(-c2cc(-c3ccccc3)n[nH]2)n1N=Cc1c[nH]c2ccccc12 | x | n | x | n | x
CC(=O)c1ccc(N2CCN(C(=O)c3ccc4c(=O)[nH]c5c(C(=O)NC6CCCC6)sc(=S)n5c4c3)CC2)cc1 | x | n | x | n | x
O=[N+]([O-])c1ccc2c(c1)-c1ccccc1C2=NO | n | n | n | n | x
COC(=O)[C@H]1[C@H]2C[C@@H]3c4[nH]c5cc(OC)ccc5c4CCN3C[C@H]2C[C@@H](OC(=O)/C=C/c2cc(OC)c(OC)c(OC)c2)[C@@H]1OC | n | n | 54 | n | n
Cc1ccc(S(=O)(=O)N2C[C@H]3[C@H]4C(=O)N(C5CCCCC5)C(=O)[C@H]4CC(=O)[C@H]3[C@@H]2c2ccccc2Cl)cc1 | n | n | 62.0 | n | n
O=C(NC1CCCC1)c1cccc2c1C(=O)c1ccc(Cl)cc1S2(=O)=O | n | n | n | n | x
O=C1C(Cc2ccccc2)Nc2ncnc(N3CCN(c4ccccc4)CC3)c2N1Cc1ccc(Cl)cc1 (configuration not stated) | n | n | 84 | n | n
C[C@H]1CN(S(=O)(=O)C(C)(C)C)[C@@H](CCO)/C1=C\c1ccccc1 | x | n | x | n | x
COc1ccc(-c2cc(C(=O)NN=C/C(C)=C/c3ccccc3)[nH]n2)cc1 | x | n | x | n | x
